In ChEMBL document CHEMBL4118097, “Selective Inhibitors of Dual Leucine Zipper Kinase (DLK, MAP3K12) with Activity in a Model of Alzheimer's Disease” (J Med Chem, 2017):

What was measured:
[1] = target: Receptor tyrosine-protein kinase erbB-2 (Homo sapiens) (UniProt P04626); assay: Inhibition of recombinant His-tagged human ErbB2 cytoplasmic domain expressed in baculovirus expression system at 1 uM by FRET assay relative to control
In short: (§1)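 Single-point screen at 1 μM compound in a 220-kinase panel run by Life Technologies (SelectScreen). Z′-LYTE format: phosphorylation of a labeled peptide substrate read by FRET. Values are reported as percent inhibition.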

[2] = target: Ephrin type-A receptor 3 (Homo sapiens) (UniProt P29320); assay: Inhibition of recombinant His-tagged human EphA3 cytoplasmic domain expressed in baculovirus expression system at 1 uM by FRET assay relative to control; in short: as §1
[3] = target: 5-hydroxytryptamine receptor 1A (Homo sapiens) (UniProt P08908); assay: Binding affinity to 5HT1A receptor (unknown origin) receptor at 10 uM relative to control
In short: (§2)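 Broad radioligand-binding and enzyme screening panel covering 42 targets (biogenic amine and neuropeptide receptors, ion channels, neurotransmitter transporters, acetylcholinesterase). Single test concentration of 10 μM. Results expressed as binding relative to control, with a hit defined as >50% of control.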

[4] = target: Mitogen-activated protein kinase 11 (Homo sapiens) (UniProt Q15759); assay: Inhibition of recombinant full length His-tagged human p38beta expressed in baculovirus expression system at 1 uM by FRET assay relative to control
Ephrin type-A receptor 7 = Ephrin type-A receptor 7 (Homo sapiens, UniProt Q15375); assay: Inhibition of recombinant GST-tagged human EphA7 cytoplasmic domain expressed in baculovirus expression system at 1 uM by FRET assay relative to control; in short: as §1
[5] = target: Casein kinase I isoform delta (Homo sapiens) (UniProt P48730); assay: Inhibition of CK1delta (unknown origin) at 1 uM by FRET assay relative to control
[6] = target: Tyrosine-protein kinase Fgr (Homo sapiens) (UniProt P09769); assay: Inhibition of recombinant full length His-tagged human FGR expressed in baculovirus expression system at 1 uM by FRET assay relative to control
[7] = target: Rho-associated protein kinase 1 (Homo sapiens) (UniProt Q13464); assay: Inhibition of recombinant N-terminal GST-tagged human ROCK1 catalytic domain (1 to 535 residues) expressed in baculovirus expression system at 1 uM by FRET assay relative to control
In short: (§3)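 Single-concentration screen at 1 μM in Life Technologies SelectScreen, across a 220-kinase panel. Z′-LYTE format measures phosphorylation of a labeled peptide by FRET. Results are reported as percent inhibition.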

[8] = target: Tyrosine-protein kinase Lyn (Homo sapiens) (UniProt P07948); assay: Inhibition of recombinant full length His-tagged human LYN expressed in baculovirus expression system at 1 uM by FRET assay relative to control
[9] = target: CDK8/Cyclin C (Homo sapiens) (UniProt P49336+P24863); assay: Inhibition of recombinant full length His-tagged human CDK8/CyclinC expressed in baculovirus expression system at 1 uM by FRET assay relative to control
[10] = target: Serine/threonine-protein kinase 16 (Homo sapiens, UniProt O75716); assay: Inhibition of recombinant full length His-tagged human STK16 expressed in baculovirus expression system at 1 uM by FRET assay relative to control
[11] = target: Aurora kinase B (Homo sapiens) (UniProt Q96GD4); assay: Inhibition of recombinant full length His-tagged human Aurora B expressed in baculovirus expression system at 1 uM by FRET assay relative to control
[12] = target: Muscarinic acetylcholine receptor M2 (Homo sapiens) (UniProt P08172); assay: Binding affinity to recombinant human M2 acetylcholine receptor at 10 uM relative to control; in short: as §2
[13] = target: Dual specificity protein kinase CLK3 (Homo sapiens) (UniProt P49761); assay: Inhibition of full length recombinant GST-tagged human CLK3 expressed in baculovirus expression system at 1 uM by FRET assay relative to control
[14] = target: MAP kinase-interacting serine/threonine-protein kinase 2 (Homo sapiens) (UniProt Q9HBH9); assay: Inhibition of recombinant human N-terminal full length GST-tagged MKNK2 expressed in baculovirus at 1 uM by FRET assay relative to control
[15] = target: Beta-1 adrenergic receptor (Homo sapiens) (UniProt P08588); assay: Binding affinity to recombinant human beta1 adrenergic receptor at 10 uM relative to control; in short: as §2
[16] = target: Beta-2 adrenergic receptor (Homo sapiens) (UniProt P07550); assay: Binding affinity to recombinant human beta2 adrenergic receptor at 10 uM relative to control; in short: as §2
Homo sapiens = organism: Homo sapiens; assay: Binding affinity to L-type calcium channel dihydropyridine binding site (unknown origin) receptor at 10 uM relative to control; in short: as §2
[17] = target: Insulin-like growth factor 1 receptor (Homo sapiens) (UniProt P08069); assay: Inhibition of recombinant His-tagged human IGF1R cytoplasmic domain (960 to 1397 residues) expressed in baculovirus expression system at 1 uM by FRET relative to control; in short: as §1
[18] = target: Mitogen-activated protein kinase kinase kinase 13 (Homo sapiens, UniProt O43283); assay: Binding affinity to full length wild type human LZK (M1 to W966 residues) expressed in mammalian cells by KINOMEscan assay; assay type: cell-based
[19] = target: Tyrosine-protein kinase Yes (Homo sapiens) (UniProt P07947); assay: Inhibition of recombinant full length GST-tagged human Yes expressed in baculovirus expression system at 1 uM by FRET assay relative to control
[20] = target: Serine/threonine-protein kinase Nek1 (Homo sapiens) (UniProt Q96PY6); assay: Inhibition of recombinant full length GST-tagged human NEK1 expressed in baculovirus expression system at 1 uM by FRET assay relative to control; in short: as §3
[21] = target: 5-hydroxytryptamine receptor 4 (Homo sapiens) (UniProt Q13639); assay: Binding affinity to 5HT4e receptor (unknown origin) receptor at 10 uM relative to control; in short: as §2
[22] = target: Proto-oncogene tyrosine-protein kinase ROS (Homo sapiens) (UniProt P08922); assay: Inhibition of recombinant GST-tagged human Ros cytoplasmic domain expressed in baculovirus expression system at 1 uM by FRET assay relative to control; in short: as §1
[23] = target: Interleukin-1 receptor-associated kinase 1 (Homo sapiens) (UniProt P51617); assay: Inhibition of recombinant GST-tagged human IRAK1 (194 to 712 residues) expressed in baculovirus expression system at 1 uM by FRET relative to control; in short: as §1
[24] = target: Dual specificity protein kinase CLK4 (Homo sapiens) (UniProt Q9HAZ1); assay: Inhibition of full length recombinant GST-tagged human CLK4 expressed in baculovirus expression system at 1 uM by FRET assay relative to control
[25] = target: Misshapen-like kinase 1 (Homo sapiens) (UniProt Q8N4C8); assay: Inhibition of recombinant human GST-tagged MINK1 expressed in baculovirus at 1 uM by FRET assay relative to control
[26] = target: Serine/threonine-protein kinase Sgk2 (Homo sapiens) (UniProt Q9HBY8); assay: Inhibition of recombinant full length GST-tagged human SGK2 catalytic domain (54 to 427 residues) expressed in baculovirus expression system at 1 uM by FRET assay relative to control; in short: as §3

Chain of Tyrosine-protein kinase Fgr (Homo sapiens) (P09769 2-529 limits assumed): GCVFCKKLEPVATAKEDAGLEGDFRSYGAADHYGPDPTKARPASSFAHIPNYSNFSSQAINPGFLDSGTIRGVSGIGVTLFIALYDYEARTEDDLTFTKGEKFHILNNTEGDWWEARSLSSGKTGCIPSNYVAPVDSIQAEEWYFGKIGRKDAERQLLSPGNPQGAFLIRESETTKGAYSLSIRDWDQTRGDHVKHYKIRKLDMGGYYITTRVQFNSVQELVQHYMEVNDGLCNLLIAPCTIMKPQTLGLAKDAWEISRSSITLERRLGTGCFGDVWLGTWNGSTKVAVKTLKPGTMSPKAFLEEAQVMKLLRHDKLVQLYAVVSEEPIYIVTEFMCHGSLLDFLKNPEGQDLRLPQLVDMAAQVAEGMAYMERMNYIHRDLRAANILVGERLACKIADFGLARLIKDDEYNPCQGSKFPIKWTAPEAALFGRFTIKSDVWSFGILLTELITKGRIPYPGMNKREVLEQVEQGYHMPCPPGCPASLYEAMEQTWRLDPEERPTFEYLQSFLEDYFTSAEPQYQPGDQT
Chain of Serine/threonine-protein kinase 16 (O75716 whole entry): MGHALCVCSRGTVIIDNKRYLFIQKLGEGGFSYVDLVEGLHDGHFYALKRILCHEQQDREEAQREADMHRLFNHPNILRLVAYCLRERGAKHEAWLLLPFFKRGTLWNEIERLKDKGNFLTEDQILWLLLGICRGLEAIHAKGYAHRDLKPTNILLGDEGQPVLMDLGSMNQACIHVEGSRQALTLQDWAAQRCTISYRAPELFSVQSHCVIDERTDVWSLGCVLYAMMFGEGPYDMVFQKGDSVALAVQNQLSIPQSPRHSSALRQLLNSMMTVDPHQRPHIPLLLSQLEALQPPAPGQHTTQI
Chain of 5-hydroxytryptamine receptor 4 (Homo sapiens) (Q13639 whole entry, the tested form may be a part): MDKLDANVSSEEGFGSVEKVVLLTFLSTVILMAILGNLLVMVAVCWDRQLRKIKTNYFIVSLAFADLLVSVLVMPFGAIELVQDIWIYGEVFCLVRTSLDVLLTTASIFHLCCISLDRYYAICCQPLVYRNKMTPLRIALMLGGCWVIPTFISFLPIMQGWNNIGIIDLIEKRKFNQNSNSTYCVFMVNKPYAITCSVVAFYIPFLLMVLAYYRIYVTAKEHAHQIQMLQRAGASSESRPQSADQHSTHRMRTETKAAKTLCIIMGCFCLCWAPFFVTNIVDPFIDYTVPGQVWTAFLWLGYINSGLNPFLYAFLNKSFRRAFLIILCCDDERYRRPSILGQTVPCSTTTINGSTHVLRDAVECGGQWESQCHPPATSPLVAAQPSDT
Chain of Beta-2 adrenergic receptor (Homo sapiens) (P07550 whole entry, looked up): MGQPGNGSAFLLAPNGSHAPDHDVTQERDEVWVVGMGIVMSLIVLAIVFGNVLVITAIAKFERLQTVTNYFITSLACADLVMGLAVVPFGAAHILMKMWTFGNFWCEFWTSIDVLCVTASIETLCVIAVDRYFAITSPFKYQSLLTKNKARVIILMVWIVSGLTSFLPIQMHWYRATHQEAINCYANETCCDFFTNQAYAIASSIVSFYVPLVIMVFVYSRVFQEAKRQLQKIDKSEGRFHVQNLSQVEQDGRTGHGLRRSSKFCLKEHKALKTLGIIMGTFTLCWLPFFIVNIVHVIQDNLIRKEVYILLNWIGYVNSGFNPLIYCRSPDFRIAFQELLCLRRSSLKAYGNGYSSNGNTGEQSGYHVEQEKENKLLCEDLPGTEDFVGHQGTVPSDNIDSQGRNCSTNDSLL
Chain of Casein kinase I isoform delta (Homo sapiens) (P48730 whole entry, looked up, canonical isoform): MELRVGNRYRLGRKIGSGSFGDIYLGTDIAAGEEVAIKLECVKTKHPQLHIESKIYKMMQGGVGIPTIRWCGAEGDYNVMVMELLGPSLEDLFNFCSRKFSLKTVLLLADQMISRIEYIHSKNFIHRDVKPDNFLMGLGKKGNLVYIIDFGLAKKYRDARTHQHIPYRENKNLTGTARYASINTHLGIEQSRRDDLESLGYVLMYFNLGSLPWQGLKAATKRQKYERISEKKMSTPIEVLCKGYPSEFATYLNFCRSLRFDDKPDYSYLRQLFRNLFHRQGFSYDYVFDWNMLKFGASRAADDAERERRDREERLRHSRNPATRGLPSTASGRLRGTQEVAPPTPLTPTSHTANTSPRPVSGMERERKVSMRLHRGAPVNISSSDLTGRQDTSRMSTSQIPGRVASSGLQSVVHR
Chain of 5-hydroxytryptamine receptor 1A (Homo sapiens) (P08908 whole entry): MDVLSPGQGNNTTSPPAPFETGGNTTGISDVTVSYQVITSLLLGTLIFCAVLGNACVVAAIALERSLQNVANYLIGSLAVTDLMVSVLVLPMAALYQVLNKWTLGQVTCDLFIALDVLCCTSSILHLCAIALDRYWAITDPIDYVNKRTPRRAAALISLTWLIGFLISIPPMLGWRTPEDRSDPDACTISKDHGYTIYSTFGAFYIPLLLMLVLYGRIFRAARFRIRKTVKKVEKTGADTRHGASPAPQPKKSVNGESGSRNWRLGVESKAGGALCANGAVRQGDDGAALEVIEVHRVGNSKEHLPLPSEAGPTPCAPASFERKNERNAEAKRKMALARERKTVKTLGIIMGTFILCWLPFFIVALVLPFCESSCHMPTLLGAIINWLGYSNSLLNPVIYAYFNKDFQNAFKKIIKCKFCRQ
Chain of Mitogen-activated protein kinase kinase kinase 13 (O43283 whole entry, the tested form may be a part): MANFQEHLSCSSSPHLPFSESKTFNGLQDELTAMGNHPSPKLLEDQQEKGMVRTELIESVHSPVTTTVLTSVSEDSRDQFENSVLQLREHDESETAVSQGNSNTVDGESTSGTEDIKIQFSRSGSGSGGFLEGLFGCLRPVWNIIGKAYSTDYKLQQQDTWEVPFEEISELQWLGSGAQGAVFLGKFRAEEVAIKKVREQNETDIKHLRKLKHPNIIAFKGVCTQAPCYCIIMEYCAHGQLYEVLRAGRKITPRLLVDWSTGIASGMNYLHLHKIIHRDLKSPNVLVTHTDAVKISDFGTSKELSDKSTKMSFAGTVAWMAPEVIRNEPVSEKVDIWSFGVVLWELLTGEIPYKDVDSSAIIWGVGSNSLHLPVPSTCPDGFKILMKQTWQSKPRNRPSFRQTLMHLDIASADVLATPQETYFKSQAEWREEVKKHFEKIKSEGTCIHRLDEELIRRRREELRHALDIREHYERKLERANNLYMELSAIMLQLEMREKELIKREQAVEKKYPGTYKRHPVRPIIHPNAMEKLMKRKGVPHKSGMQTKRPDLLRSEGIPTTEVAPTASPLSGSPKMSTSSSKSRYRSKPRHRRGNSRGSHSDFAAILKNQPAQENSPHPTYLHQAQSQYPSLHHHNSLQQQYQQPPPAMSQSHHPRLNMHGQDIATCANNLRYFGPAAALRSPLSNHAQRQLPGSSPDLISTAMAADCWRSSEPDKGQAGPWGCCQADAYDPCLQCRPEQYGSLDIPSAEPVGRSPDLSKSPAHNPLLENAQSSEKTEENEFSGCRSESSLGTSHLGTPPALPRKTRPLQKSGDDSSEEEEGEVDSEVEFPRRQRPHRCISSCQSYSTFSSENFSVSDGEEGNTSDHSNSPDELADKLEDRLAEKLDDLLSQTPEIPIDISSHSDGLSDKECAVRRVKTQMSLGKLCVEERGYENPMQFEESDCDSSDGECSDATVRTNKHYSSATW
Chain of Tyrosine-protein kinase Lyn (Homo sapiens) (P07948 2-512 limits assumed): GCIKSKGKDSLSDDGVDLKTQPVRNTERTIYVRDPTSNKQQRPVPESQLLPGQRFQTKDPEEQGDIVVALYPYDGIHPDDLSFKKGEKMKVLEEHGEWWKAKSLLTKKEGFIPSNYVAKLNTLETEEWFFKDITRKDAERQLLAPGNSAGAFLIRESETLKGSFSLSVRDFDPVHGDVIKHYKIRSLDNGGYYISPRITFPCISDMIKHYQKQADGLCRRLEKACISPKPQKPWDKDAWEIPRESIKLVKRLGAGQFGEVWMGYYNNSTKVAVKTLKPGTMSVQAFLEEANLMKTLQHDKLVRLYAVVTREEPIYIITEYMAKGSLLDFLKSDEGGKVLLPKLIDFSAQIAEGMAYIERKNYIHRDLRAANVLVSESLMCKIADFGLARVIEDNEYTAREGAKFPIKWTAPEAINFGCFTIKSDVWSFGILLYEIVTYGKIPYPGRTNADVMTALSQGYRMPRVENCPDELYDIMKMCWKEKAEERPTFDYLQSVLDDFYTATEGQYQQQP
Chain of Dual specificity protein kinase CLK3 (Homo sapiens) (P49761 whole entry, looked up): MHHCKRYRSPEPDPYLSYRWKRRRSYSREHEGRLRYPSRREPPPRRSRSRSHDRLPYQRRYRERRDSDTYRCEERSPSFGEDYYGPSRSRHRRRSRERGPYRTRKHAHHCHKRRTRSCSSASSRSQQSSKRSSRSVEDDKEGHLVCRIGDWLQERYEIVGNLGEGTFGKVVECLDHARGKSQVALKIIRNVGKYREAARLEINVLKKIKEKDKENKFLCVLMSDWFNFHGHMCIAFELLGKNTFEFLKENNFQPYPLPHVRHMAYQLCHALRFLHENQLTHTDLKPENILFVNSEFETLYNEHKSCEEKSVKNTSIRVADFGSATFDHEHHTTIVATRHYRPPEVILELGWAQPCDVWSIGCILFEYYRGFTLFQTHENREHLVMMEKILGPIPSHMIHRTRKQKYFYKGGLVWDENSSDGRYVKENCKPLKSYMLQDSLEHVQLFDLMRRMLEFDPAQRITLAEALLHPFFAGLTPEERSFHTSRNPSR
Chain of Beta-1 adrenergic receptor (Homo sapiens) (P08588 whole entry, looked up): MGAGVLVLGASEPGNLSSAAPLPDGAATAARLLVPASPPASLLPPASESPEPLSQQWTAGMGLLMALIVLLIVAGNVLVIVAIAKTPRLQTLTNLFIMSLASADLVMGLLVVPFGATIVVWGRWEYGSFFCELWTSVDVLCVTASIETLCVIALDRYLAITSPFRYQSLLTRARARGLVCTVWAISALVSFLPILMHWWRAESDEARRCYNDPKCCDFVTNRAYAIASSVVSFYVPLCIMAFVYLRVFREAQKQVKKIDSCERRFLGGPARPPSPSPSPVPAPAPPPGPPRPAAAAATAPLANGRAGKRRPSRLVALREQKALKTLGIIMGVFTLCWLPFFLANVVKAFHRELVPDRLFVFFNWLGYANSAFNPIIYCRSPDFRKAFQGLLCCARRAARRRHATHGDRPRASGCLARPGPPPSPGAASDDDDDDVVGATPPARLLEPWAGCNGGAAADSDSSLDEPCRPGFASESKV

| Structure (SMILES) | inhibition [1] [%] | inhibition [2] [%] | Activity [3] [%] | inhibition [4] [%] | inhibition (Ephrin type-A receptor 7) [%] | inhibition [5] [%] | inhibition [6] [%] | inhibition [7] [%] | inhibition [8] [%] | inhibition [9] [%] | inhibition [10] [%] | inhibition [11] [%] | Activity [12] [%] | inhibition [13] [%] | inhibition [14] [%] | Activity [15] [%] | Activity [16] [%] | Activity (Homo sapiens) [%] | inhibition [17] [%] | Kd [18] [nM] | also measured |
| --- | --- | --- | --- | --- | --- | --- | --- | --- | --- | --- | --- | --- | --- | --- | --- | --- | --- | --- | --- | --- | --- |
| Nc1ncc(-c2cc([C@H]3[C@@H]4CN(C5COC5)C[C@@H]43)n(CC3CC3)n2)cc1C(F)(F)F | -5.4 | 22.9 | > 50 | 2.5 | 51.4 | -0.3 | 32.2 | -7.4 | 17.9 | 2.4 | 33.2 | 7.4 | > 50 | -3.6 | 0.9 | > 50 | > 50 | > 50 | 13.8 | 120 | inhibition [19]: 29.8%; inhibition [20]: 3.6%; Activity [21]: > 50%; inhibition [22]: 40.1%; inhibition [23]: -6.1%; inhibition [24]: 16.4%; inhibition [25]: 12%; inhibition [26]: 0.3% |
| CC(C)n1nc(-c2cnc(N)c(OC(F)(F)F)c2)cc1[C@H]1[C@@H]2CN(C3COC3)C[C@@H]21 | -0.8 | 10.2 | > 50 | 9.3 | 39 | 10 | 31.9 | 8.8 | 15.6 | 9.9 | 50.3 | 14.4 | > 50 | 5.9 | 12.3 | > 50 | > 50 | > 50 | 9.3 | 460 | inhibition [19]: 15.8%; inhibition [20]: 5.7%; Activity [21]: > 50%; inhibition [22]: 37%; inhibition [23]: 8%; inhibition [24]: 14.5%; inhibition [25]: 33.3%; inhibition [26]: 2.7% |
